Screening data: PubChem, several laboratories
MT stabilize HCS = microtubule stabilizers in HeLa cells, primary screen, imaging, high-content imaging. HeLa tubulin immunostaining HCS, 24 h; share of cells brighter than vehicle mean+2SD. % tubulin-high responders, % at 10 µM. actives 0.83% (n = 200,000). AID 2205, 2009;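 active = plate Z-score above 3 for both tubulin-high and condensed-nucleus cell shares, with cell loss under 80%, at 10 µM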;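 also: anti alpha tubulin signal scored within the nucleus-defined area of each cell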
bCat nuc transl = modulators of beta-catenin nuclear translocation, primary screen, imaging, HeLa cells, immunofluorescence, high-content. nuclear translocation activity, % at 5 µM. actives 0.3% (n = 190,000);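 active = nuclear translocation activity above 50% at 5 µM, with a well cell count of 50 or more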;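 also: per-cell ratio of nuclear to cytoplasmic median beta-catenin stain intensity; plate controls were DMSO negative control for no effect and GSK-3 inhibitor IX positive control for full effect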
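assay system = human HeLa cells, endogenous beta-catenin | times = compound treatment 24 h, 37°C, 5% CO2 | detection = Anti-beta-catenin immunofluorescence on PFA-fixed, Triton-permeabilized cells, DAPI nuclei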
EP2 modulator = EP2 receptor modulators, cAMP readout, primary screen, cell-based, HTRF cAMP, PGE2 stimulation; Prostaglandin E2 receptor EP2 subtype (Homo sapiens), P43116; EP2-expressing cells, cAMP HTRF FRET, PGE2 co-stimulation; induction, % at 25 µM; actives 0.83% (n = 260,000);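 active = compounds whose cAMP rise, as percent of the full-agonist control response, exceeds 60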;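 also: rat C6 glioma line stably carrying human EP2 under a CMV promoter; the protocol text gives 20 µM as final concentration; 100% = response of wells given 1 µM PGE2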
Target sequence (P43116 whole entry, looked up): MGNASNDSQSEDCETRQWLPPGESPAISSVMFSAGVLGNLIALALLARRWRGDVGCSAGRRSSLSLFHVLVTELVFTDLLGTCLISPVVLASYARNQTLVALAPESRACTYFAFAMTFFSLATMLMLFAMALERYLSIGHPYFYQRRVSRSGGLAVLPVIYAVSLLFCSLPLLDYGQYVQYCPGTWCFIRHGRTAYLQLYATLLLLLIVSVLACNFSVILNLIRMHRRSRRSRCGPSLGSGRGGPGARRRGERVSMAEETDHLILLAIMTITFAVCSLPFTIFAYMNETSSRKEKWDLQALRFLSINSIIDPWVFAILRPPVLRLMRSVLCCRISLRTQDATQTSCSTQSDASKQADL
EP2 antag = human EP2 receptor antagonists, primary screen, TR-FRET cAMP, C6 glioma cells. Prostaglandin E2 receptor EP2 subtype (Homo sapiens), P43116. C6 glioma cells expressing human EP2; cells stimulated with saturating PGE2. inhibition, % at 25 µM. actives 0.52% (n = 260,000). AID 1422, 2008;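 active = percent inhibition above 40 after rounding to a whole number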;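 also: rat C6 glioma host cells with rolipram phosphodiesterase inhibitor present; the protocol text gives 20 µM as final concentration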
Tb hexokinase = Trypanosoma brucei hexokinase 1 inhibitors, primary screen, biochemical, G6PDH-coupled NADH absorbance, MLSCN library; AID 1430, 2008; actives 0.11% (n = 220,000); inhibition, % at 10 µM; recombinant TbHK1, G6PDH-coupled NADH A340;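 active = inhibition of 50% or more in the single-dose primary screen; inactive = inhibition below 50%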
Efa HMGR inh = inhibitors of E. faecalis class II HMGR, primary screen, biochemical, Enterococcus faecalis; purified E. faecalis HMGR, NADPH absorbance 340 nm kinetic; HMG-CoA reductase (Enterococcus faecalis, mvaE); actives 0.41% (n = 190,000); inhibition, % at 10 µM;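 active = inhibition above a set limit, the median over all tested compounds plus 3 SD, cut at about 9.5% in these data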;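 also: enzyme runs in reverse so mevalonate oxidation gives rising NADPH absorbance; 0% = complete reaction with DMSO and 100% = background rate lacking mevalonate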
EP2 confirm = cAMP induction in EP2, EP4, beta2-AR and parental cells, confirmation, counter-screen for EP2 modulator project, cell-based, five parallel assays, C6 glioma, HEK293. shares compounds with EP2 modulator. actives 47% (n = 1,300). cAMP HTRF induction; plus low (about EC15) PGE2 agonist. calls only at 20 µM (by protocol);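 active = cAMP induction above 50% in the main assay while under 30% in all four parallel counter assays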;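 also: rat C6 glioma cells stably expressing human EP2 receptor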
An asterisk follows results filed as active; i = inactive; · = no result shown; + = active, no number. An excerpt weighted towards active compounds, which were near 2.4% of everything screened.

SMILES	MT stabilize HCS	bCat nuc transl	EP2 modulator	EP2 antag	Tb hexokinase	Efa HMGR inh	EP2 confirm
NS(=O)(=O)c1ccc(-n2nc(C(=O)O)cc2-c2ccc(Cl)cc2)cc1	4	-4	5	3	-2	-6	·
O=C(COc1cccc(NC(=O)c2ccccc2)c1)c1ccccc1	2	0	-85	2	1	2	·
Cc1sc(NC(=O)CN2CCOCC2)c(C(=O)c2ccccc2)c1C	3	·	69*	1	-1	5	i
O=C(O)C1CCCN(S(=O)(=O)c2ccc(S(=O)(=O)N3CCCCC3)cc2)C1 (stereo not given)	·	·	-19	5	·	·	·
CCN1/C(=C/C=C/C(C)=C/C=C/c2sc3ccccc3[n+]2CC)Sc2ccccc21	·	·	-97	17	·	·	·
O=C1CC(c2cc(Br)ccc2F)c2cc3c(cc2N1)CCC3 (stereo not given)	13	38	22	11	9	0	·
O=C(c1cn(C[C@@H]2CCCNC2)nn1)N1CCOCC1	·	·	-52	·	·	·	·
CCOC(=O)c1ccccc1NC(=O)C1COc2ccccc2O1 (stereo not given)	2	1	72*	11	6	0	+
S=c1[nH]nc(-c2ccc(Br)o2)n1Cc1ccccc1	2	3	62*	8	-3	-10	i
Cc1ccccc1NC(=O)CSc1nc(COc2ccccc2)nc2ccccc12	3	·	85*	7	-4	3	i
O=C(c1ccc(Cl)cc1)c1oc2ccccc2c1CS(=O)(=O)c1ccccc1	3	-1	80*	3	-3	-5	+
Cc1cc(NC(=O)CSc2nc(-c3ccccc3)cc(C(F)(F)F)n2)no1	·	·	-51	19	·	·	·
COc1cccc2cc(/C(=N/O)c3ccccc3)oc12	1	1	68*	5	5	-3	+
CCC(=O)N(CCCN(C)C)c1nc(-c2cc(OC)ccc2OC)cs1	2	-2	-9	3	-3	-1	·
Cc1c(C(=O)N2CCC(C(=O)c3nc4ccccc4s3)CC2)[nH]c2ccc(F)cc12	·	·	-109	·	·	·	·
Cc1noc(C)c1CSc1ncnc2sc(C)c(C)c12	1	0	63*	6	-6	1	+
COc1ccc(NC(=O)N(CCCN(C)C)Cc2cc3ccc(C)c(C)c3[nH]c2=O)cc1	·	·	-12	4	·	·	·
CN(C)S(=O)(=O)c1ccc(S(=O)(=O)N2CCCC(C(=O)O)C2)cc1 (stereo not given)	·	·	0	11	·	·	·
CCn1nc(CC(=O)Nc2nnc(C)s2)c2ccccc2c1=O	·	·	-17	8	·	·	·
CC(C(=O)N1CCc2ccccc21)N1CCc2ccccc2C1 (stereo not given)	2	2	-57	5	-6	5	·
CCOc1ccccc1NC(=S)N1CCCc2ccccc21	2	-2	51	4	1	-1	·
CCCC(=O)Nc1ccc(NC(=O)c2ccc(OC)cc2)nc1	·	·	-32	5	·	·	·
COc1ccccc1OCCC(=O)OCC(=O)Nc1cc(S(=O)(=O)N2CCOCC2)ccc1Cl	2	-3	-11	7	4	4	·
CC(C)OC(=O)c1ccc(NC(=O)CN2c3cccc4cccc(c34)S2(=O)=O)cc1	·	·	-31	14	·	·	·
CCC(=O)N1CCN(c2nc(-c3ccccc3)c3c(c2C#N)CCCC3)CC1	2	0	81*	14	-16	-6	i
SMILES	MT stabilize HCS	bCat nuc transl	EP2 modulator	EP2 antag	Tb hexokinase	Efa HMGR inh	EP2 confirm
Fc1cc(F)c2c(c1)C1C=CCC1C(c1ccccn1)N2 (stereo not given)	·	·	32	13	·	·	·
CCC(Sc1nc(-c2ccccc2)c(C#N)c(=O)[nH]1)C(=O)Nc1cc(C)on1 (stereo not given)	4	-4	76*	50*	-2	5	i
Cc1ccc(-c2c(C)nn3c(NCCCN(C)C)cc(C)nc23)cc1	·	·	-67	·	·	·	·
COCCCNC(=O)c1cc2c(n(-c3ccccc3)c1=O)CCCC2=O	·	·	13	9	·	·	·
CC1=NN(c2ccc(Cl)cc2)C(=O)/C1=C\c1cccn1-c1ccc(S(N)(=O)=O)cc1	3	1	-13	28	-3	7	·
CC(C)C(=O)NCCc1c[nH]c2ccccc12	2	·	-21	8	28	-6	·
Cc1cccc2cc(CN(Cc3nnnn3C3CCCC3)C3CCCC3)c(=O)[nH]c12	·	·	15	6	·	·	·
CCCC(c1nnnn1Cc1ccccc1)N(Cc1cc2cc(C)ccc2[nH]c1=O)C1CCCC1 (stereo not given)	·	·	24	13	·	·	·
COC(=O)CN1C(=O)C(O)=C(C(C)=O)C1c1ccccc1 (stereo not given)	·	·	-56	15	·	·	·
COc1ccc(CN(Cc2cccn2C)S(=O)(=O)c2ccc(F)cc2)cc1	·	-1	13	10	45	·	·
CCOC(=O)c1c(NC(=O)c2ccc(N3C(=O)[C@@H]4[C@H](C3=O)[C@H]3C=C[C@@H]4C3)cc2)sc2c1CC(C)CC2 (stereo not given in full)	2	0	55	17	-20	-1	i
C=CCc1cccc(C=Nc2cc(Br)ccc2O)c1O	2	0	67*	6	-3	-1	+
Cc1cc(C)n(-c2cc(-c3ccccc3)nc(C)n2)n1	3	3	69*	13	2	-2	i
Cc1onc(-c2c(F)cccc2Cl)c1C(=O)OCn1nnc2ccccc2c1=O	3	-1	77*	7	2	-1	i
CC1(C)Oc2ccc(S(=O)(=O)NCCCN3CCCC3=O)cc2NC1=O	·	·	6	6	·	·	·
CCc1cc2ccccc2nc1SCC(=O)c1ccc(OC)cc1	·	·	-52	8	·	·	·
c1ccc(C2=Nc3ccccc3NC(c3ccccc3)C2)cc1 (stereo not given)	3	0	65*	1	-5	0	+
CCOC(=O)c1c(-c2ccccc2)oc2ccc(OC)cc12	2	-8	69*	21	9	2	+
O=C(Nc1ccccc1-c1nc2ccccc2s1)C1=COCCO1	4	1	74*	5	-8	-2	i
COc1ccc(C2=Nn3c(nnc3-c3ccccc3OC)SC2)cc1OC	16*	58*	74*	8	-18	-4	i
CCn1c(COc2ccc(Br)cc2)nnc1SCC(=O)Nc1ccc(C)cc1	·	·	-3	6	·	·	·
